A selection: hits, their analogues and other compounds. The true share with any hit is near 1.5%.
OXTR potentiate: potentiates the human oxytocin receptor response | activation, % at 3 µM | P30559 | AID 2445 | CHO-OTR cells, Fluo-8 calcium fluorescence, potentiator mode; 0% = oxytocin EC15, 100% = EC100 | 320,000 compounds, 0.061% hits;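 active = activation above that plate's cutoff, the mean activation of tested compounds plus 3 SD, cut at about 6.6% in these data, passing the limit was not always enough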
Target sequence (P30559 whole entry, looked up): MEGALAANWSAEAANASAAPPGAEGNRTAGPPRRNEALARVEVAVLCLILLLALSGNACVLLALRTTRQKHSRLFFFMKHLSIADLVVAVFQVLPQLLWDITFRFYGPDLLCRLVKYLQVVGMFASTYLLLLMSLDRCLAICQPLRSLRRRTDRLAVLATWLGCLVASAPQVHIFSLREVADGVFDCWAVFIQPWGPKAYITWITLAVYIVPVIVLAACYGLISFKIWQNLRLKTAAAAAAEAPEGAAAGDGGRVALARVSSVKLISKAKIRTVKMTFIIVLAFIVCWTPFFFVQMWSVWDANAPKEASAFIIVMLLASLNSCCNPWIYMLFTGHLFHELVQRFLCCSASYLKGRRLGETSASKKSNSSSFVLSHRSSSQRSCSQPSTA
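Assay system: CHO-OTR cells, human receptor / Also added: oxytocin at about EC15, sub-maximal agonist stimulus / Dosing: single dose, 3.0 µM nominal final compound concentration / Incubation: 6 min pre-incubation, 100 s read / Technique: Fluo-8 calcium dye fluorescence / Read-out: % activation vs EC15 and EC100 oxytocin / Benchmarks: EC15 oxytocin low, 75 nM oxytocin high / Replicates: singlicate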
M4 PAM: CHRM4 positive allosteric modulation. 360,000 compounds, 0.4% hits. P08173. activation, % at 3 µM. AID 624126. CHO-K1 hM4/Gqi5, Fluo-8 calcium fluorescence, ACh EC20; 0% = ACh EC20, 100% = maximal ACh;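 active = activation above its plate's cutoff, the mean activation of sample wells plus 3 SD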
OXTR agonist: agonists of human oxytocin receptor | CHO-OTR cells, Fluo-8 calcium fluorescence; normalized: DMSO 0%, oxytocin 100% | 320,000 compounds, 0.32% hits | P30559 | AID 2435 | activation, % at 3 µM;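 active = activation above the mean of all tested compounds plus 3 SD, cutoff set per screening run, cut at about 20% in these data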;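 also: peak over basal fluorescence ratio from a 100 s FLIPR kinetic read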
V1R ag counter: V1a receptor agonism, counter-screen for OXTR agonists | AID 2797 | activation, % at 3 µM | CHO-V1R cells, Fluo-8 calcium fluorescence, agonist mode; 0% DMSO, 100% 3 nM vasopressin | P37288 | 320,000 compounds, 0.25% hits;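 active = activation above the mean activation of all tested compounds plus 3 SD, per screening run, cut at about 20% in these data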;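 also: signal is peak over basal fluorescence ratio across a 100 second FLIPR read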
M4 ag: CHRM4 agonism in calcium assay | P08173 | CHO-K1 hM4/Gqi5, Fluo-8 calcium fluorescence; vehicle 0%, full acetylcholine response 100% | activation, % at 3 µM | 360,000 compounds, 0.14% hits;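 active = activation above the run mean over all test wells plus 3 SD, cut at about 32% in these data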;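 also: peak over basal fluorescence ratio per well then scaled between controls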
CHRM4 antagonist: CHRM4 antagonism in calcium assay | P08173 | CHO-hM4 cells, ACh EC80, Fluo-8 calcium fluorescence | inhibition, % at 3 µM | 360,000 compounds, 0.73% hits;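 active = inhibition above its plate's cutoff, the mean inhibition of sample wells plus 3 SD, cut at about 27% in these data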
Of the large screens only hits and unclear results are named; the others gave an inactive call.

COc1cc2c(cc1OC)CN(C(=O)C1CCCN1S(=O)(=O)c1ccc(F)cc1)CC2 (stereo unspecified)	M4 PAM 17.0
COc1ccc(S(=O)(=O)N2CCSCC2)cc1C(N)=O	M4 PAM 14
FC(F)C(F)(F)c1cc(-c2ccc(Cl)cc2)n[nH]1	OXTR agonist 20.6, V1R ag counter 22.0, CHRM4 antagonist 28.5
CC(=O)NC(=S)Nc1ccc(NC(=S)NC(=O)/C=C/c2ccco2)cc1	M4 PAM 34
CN(C)S(=O)(=O)c1ccc(C(=O)NCC(c2cccs2)N2CCOCC2)cc1 (stereo unspecified)	none
COc1ccc(C(C)=O)cc1COC(=O)c1ccc(C)c(S(=O)(=O)N2CCOCC2)c1	none
Cc1cc(=O)n2nc(N3CCCC(C(=O)NCCCN4CCc5ccccc5C4)C3)sc2n1 (stereo unspecified)	CHRM4 antagonist 28 (no result: OXTR potentiate, OXTR agonist, V1R ag counter)
COc1cccc(NC(=O)COC(=O)c2c3c(nc4ccccc24)CCC(C)C3)c1 (stereo unspecified)	CHRM4 antagonist 41
COc1ccc(C2=NOC(Cn3nc(C(=O)NCc4ccccc4OC)cc3-c3ccccc3)C2)cc1 (stereo unspecified)	CHRM4 antagonist 30
CC1=C(C)CS(=O)N(S(=O)(=O)c2ccc(Cl)cc2)C1 (stereo unspecified)	CHRM4 antagonist 48
Cc1ccnc2nc(C(=O)Nc3nccs3)nn12	none
CC(C)CNC(=S)NNC(=O)c1ccco1	M4 PAM 38
Cc1cccc(N2C(=O)c3ccc(C(=O)Nc4c[nH]c(=O)[nH]c4=O)cc3C2=O)c1	CHRM4 antagonist 27.4
CC1CCC(C(C)C)C(OCC[N+](C)(C)C)C1 (stereo unspecified)	CHRM4 antagonist 98.9
COC(=O)c1oc2ccc(Br)cc2c1NC(=O)CCCN1C(=O)c2ccccc2C1=O	CHRM4 antagonist 98
CCN(CC)CCCn1c(C)cc2c(c1=O)C(c1cc(OC)c(OC)cc1OC)C(C#N)=C(N)O2 (stereo unspecified)	CHRM4 antagonist 30.2
Cc1nc2nc(SCC(=O)NCCCN3CCCC(C)C3)nn2c(C)c1Cc1ccccc1Cl (stereo unspecified)	CHRM4 antagonist 31.3
CCN(CC(=O)NC1CCS(=O)(=O)C1)c1ccc([N+](=O)[O-])cc1C#N (stereo unspecified)	none
C[C@@H](NC(=O)[C@@H]1CCCN1C(=O)OC(C)(C)C)c1ccccc1	none (no result: OXTR potentiate, OXTR agonist, V1R ag counter)
CCNC1=C(Cl)C(=O)c2ccccc2C1=O	none
Nc1[nH]ncc1-c1ccc(Cl)cc1	M4 PAM 37.8
O=C(CCCN1C(=O)c2ccccc2C1=O)Nc1c(C(=O)C2CC2)oc2ccccc12	none
CC(=O)OCCCN(C)CC/C=C1/c2ccccc2CSc2ccccc21	CHRM4 antagonist 36
O=C(CN1C(=O)/C(=C\c2cccs2)SC1=S)Nc1cccc(C(=O)O)c1	none
O=[N+]([O-])c1ccc(Nc2ccccc2)c2nonc12	none
NC(=O)N/N=C/c1cn(CC(=O)Nc2ccc(F)cc2)c2ccccc12	none
Cc1cc(C)c(OCCCCN2CCNCC2)c(C)c1	CHRM4 antagonist 29.6
O=C(Nc1cccc(C(=O)O)c1)/C(=C\c1ccccc1Cl)NC(=O)c1ccco1	M4 PAM 21.0
CN(C)c1cc[n+](CC(=O)N2c3ccccc3Sc3ccccc32)cc1	CHRM4 antagonist 48.4
CN(C(=O)Cn1nc(C(=O)O)c2ccccc2c1=O)C1(C#N)CCCCC1	M4 PAM 23
CC(CCc1ccc(O)cc1)NCCC(c1ccccc1)c1ccccc1 (stereo unspecified)	M4 ag 33.0, CHRM4 antagonist 31.5
CN(C)CC1CCCCC1C1(O)c2ccccc2CSc2sccc21 (stereo unspecified)	none
Cc1ccc(S(=O)(=O)NC(=O)C2(C)CCN2C(=O)c2ccccc2)nc1 (stereo unspecified)	none (no result: OXTR potentiate, OXTR agonist, V1R ag counter)
CC(C)C[C@H]1CNC(=O)C(=O)N1C[C@@H]1CCCN1C[C@H](Cc1ccc(O)cc1)N1C[C@H](Cc2ccccc2)N(CC2CCCCC2)C(=O)C1=O	CHRM4 antagonist 36.6 (no result: OXTR potentiate, OXTR agonist, V1R ag counter)
Cc1ccc(Cc2c(C)nc3nc(SCC(=O)NCCCN4CCCC4)nn3c2C)cc1	none
Cc1ccccc1Sc1ccc(N)cn1	CHRM4 antagonist 33.3
CC(O)CC(=O)OC[C@]12CC[C@H]3[C@@](C)(CC[C@H]4C(C)(C)CCC[C@]34C)[C@@H]1CC(C1=CC(=O)OC1O)O2 (stereo partly specified)	CHRM4 antagonist 64.3 (no result: OXTR potentiate, OXTR agonist, V1R ag counter)
Cc1nnc(SCCC(=O)Nc2ccccc2Cl)o1	none
CCOc1ccccc1C1NC(=O)c2ccccc2N1 (stereo unspecified)	none (no result: OXTR potentiate, OXTR agonist, V1R ag counter)
CC(Oc1ccccc1F)C(=O)NNC(=O)CC(C)c1ccccc1 (stereo unspecified)	none
Cc1cccc(C)c1NC(=O)CN(C)C(=O)c1cccc(S(=O)(=O)N2CCN(c3ccccc3)CC2)c1	none
Fc1ccc(-c2cc(C(F)(F)C(F)F)[nH]n2)cc1	OXTR agonist 38.9, V1R ag counter 31.9
COc1cccc(OC)c1OCCCCCCN1CCN(C)CC1	none
CC(=O)Nc1cccc(C(=O)N2CCN(Cc3ccccc3)CC2)c1	M4 PAM 20
CCC(C(=O)NCCCN1CCN(CCCNC(=O)C(CC)c2ccccc2)CC1)c1ccccc1 (stereo unspecified)	none
c1ccc2c(c1)nc1n2CC2CON(C3CCCCC3)C12 (stereo unspecified)	M4 PAM 25
Cc1ccsc1C(=O)NNC(=O)CCN1CCN(c2ccccc2)CC1	M4 PAM 23
CCCC(=O)NC1=C(Cl)C(=O)c2ccccc2C1=O	CHRM4 antagonist 61.4 (no result: OXTR potentiate, OXTR agonist, V1R ag counter)
O=C(NCC1CCCO1)C1CCCN1C(=O)Nc1ccc(Cl)cc1 (stereo unspecified)	none
COC(=O)[C@]12CCCCC=C1N(Cc1ccc3c(c1)OCO3)C(=O)[C@H](CC(=O)NCCCCc1ccccc1)C2	none (no result: OXTR potentiate, OXTR agonist, V1R ag counter)
CSc1ccccc1C(=O)N1CCc2ccc(NC(=O)c3ccccn3)cc2C1	none (no result: OXTR potentiate, OXTR agonist, V1R ag counter)
CCC1CCCCN1CCCNC(=O)C1CCCN(c2nn3c(=O)cc(C)nc3s2)C1 (stereo unspecified)	none
Cc1cc(C(=O)N/N=C2\CCCc3ccccc32)c(C)o1	none
C=CCn1c(C)c(C(C)=O)c(N2CCN(c3ccccc3)CC2)nc1=S	CHRM4 antagonist 30.3
CC(=O)NC(Cc1ccccc1)C(=O)OCC(=O)c1ccc(Cl)cc1 (stereo unspecified)	none
CC(Oc1ccc(Cl)cc1Cl)C(=O)NNC(=O)c1ccncc1 (stereo unspecified)	none
Cc1ccc(Cl)cc1N(CC(=O)NCc1ccccc1)S(C)(=O)=O	none
c1ccc(N2OCC3Cn4c(nc5ccccc54)C32)cc1 (stereo unspecified)	M4 PAM 24
O=C(O)c1ccc(O)cc1O	none
